Compound activity from PubChem BioAssay.
NF-kB expr up: compounds increasing NF-kB expression in human neuronal cells | NF-kB reporter expression; stronger effect = higher value | fold change at 12.5 µM | actives 1.6% (n = 190,000) | AID 1239; in the data active means fold change above about 3.3
Pf gametocyte: inhibitors of late stage P. falciparum gametocyte viability; inhibition, % at 10.9 µM; actives 0.065% (n = 150,000); P. falciparum stage V gametocytes, ATP luminescence, 24 h; AID 743093;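 active means inhibition above the mean plus 3 SD of compounds within the control limits, set per campaign, cut at about 38% in these data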;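 further: 0% = DMSO wells and 100% = medium only without gametocytes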
APP 5'UTR act: activates APP 5'UTR luciferase reporter | activation, % at 2 µM | AID 1276 | SH-SY5Y APP 5'UTR luciferase reporter, luminescence; zero percent = DMSO vehicle wells | actives 1% (n = 190,000);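 active means activation above a set limit, based on mean plus 3 SD of controls, cut at about 140% in these data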
FLuc inhib CS: inhibits firefly luciferase, flagging false hits in luciferase inhibition screens. inhibition, % at 10 µM. P08659. actives 1.5% (n = 200,000). ATPLite firefly luciferase biochemical luminescence, 10 min;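 active means inhibition above about 50% when tested at 10 µM, limit read from the data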
Target sequence (P08659 whole entry, looked up): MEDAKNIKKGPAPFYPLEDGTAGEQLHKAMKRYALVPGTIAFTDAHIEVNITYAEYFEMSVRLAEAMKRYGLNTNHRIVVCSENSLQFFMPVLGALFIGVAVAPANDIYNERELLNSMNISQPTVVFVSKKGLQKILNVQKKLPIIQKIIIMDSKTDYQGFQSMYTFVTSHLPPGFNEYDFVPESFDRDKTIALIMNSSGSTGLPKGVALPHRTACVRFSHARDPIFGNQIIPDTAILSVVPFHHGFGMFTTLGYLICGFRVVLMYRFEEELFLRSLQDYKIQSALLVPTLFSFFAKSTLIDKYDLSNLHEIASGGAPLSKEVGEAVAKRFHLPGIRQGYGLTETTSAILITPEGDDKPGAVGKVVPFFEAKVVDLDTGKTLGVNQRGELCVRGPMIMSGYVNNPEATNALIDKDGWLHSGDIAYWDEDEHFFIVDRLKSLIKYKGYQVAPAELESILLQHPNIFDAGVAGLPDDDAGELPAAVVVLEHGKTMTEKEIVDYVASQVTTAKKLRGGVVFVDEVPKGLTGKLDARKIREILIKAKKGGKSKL
STAT1 activator: activators of IFN-gamma induced STAT1 signaling; NIH 3T3 STAT1-luciferase reporter, luminescence; 100% = IFN-gamma alone, no compound; activation (% of control), % at 5.5 µM; actives 2.6% (n = 200,000); AID 932;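 active means activation above the screen-wide mean activation plus 3 SD, cut at about 130% in these data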;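 further: raw ratio to IFN-gamma control signal so 100% means no change and 0% no light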
FLuc act counter: affects firefly luciferase, flagging false hits in luciferase stimulation screens; P08659; ATPlite luciferase biochemical, luminescence, 10 min; 0 = ATP-free wells, 1 = DMSO control; activation factor at 10 µM; 200,000 tested, under 10 active; AID 1027;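 active means luciferase activation factor, scaled between plate controls, of at least 2 with compound at 10 µM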
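Material: Luciferase/luciferin reagent mix; Doses: test compounds dosed from 2 mM stocks in 100% DMSO; Schedule: 10 min incubation after luciferase reagent addition, room temperature; Measured by: luminescence from luciferase reaction; Read-out: luminescence gain marking luciferase activators.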
The depositor's hits bear a star. A selection: hits, their analogues and other compounds. The true share with any hit is near 3.5%.

COc1ccc(CCNC(=O)CSc2nnc(-c3ccc(F)cc3)c3ccccc23)cc1OC was read as NF-kB expr up 1, APP 5'UTR act 16, FLuc inhib CS -7, STAT1 activator 94 and FLuc act counter 1.1.
Clc1nccnc1N/N=C/c1ccc(Br)cc1 was read as Pf gametocyte 5.
For CC(C)(C)C(=O)NC(=S)Nc1sc2c(c1C(N)=O)CCC2 the results were NF-kB expr up 2.1, Pf gametocyte -2, APP 5'UTR act 46, FLuc inhib CS 21, STAT1 activator 146* and FLuc act counter 0.8.
For CCCC(=O)Nc1ccc2oc(-c3ccc(OC)c(Br)c3)nc2c1 the results were NF-kB expr up 1.5, Pf gametocyte -10, APP 5'UTR act 49, FLuc inhib CS 5, STAT1 activator 108 and FLuc act counter 0.9.
For Cc1cc(NC(=O)c2ccc(S(=O)(=O)N(C)C)cc2)no1 the results were NF-kB expr up 1.2, APP 5'UTR act 8, FLuc inhib CS -2, STAT1 activator 94 and FLuc act counter 1.
`O=C(c1ccc(Cn2c(=S)[nH]c3ccc(N4CCOCC4)cc3c2=O)cc1)N1CCC(N2CCCCC2)CC1` gave NF-kB expr up 1.1, Pf gametocyte 1, APP 5'UTR act -10, FLuc inhib CS -1, STAT1 activator 103 and FLuc act counter 1.
Screening O=C(Nc1ccc2nsnc2c1)NC1CCCCC1 returned NF-kB expr up 3.8*, APP 5'UTR act 92, FLuc inhib CS 50, STAT1 activator 131* and FLuc act counter 0.5.
`O=C(CCSc1ccccc1)N1CCN(c2ccccc2)CC1` gave NF-kB expr up 2.5, Pf gametocyte 4, APP 5'UTR act 58, FLuc inhib CS -2, STAT1 activator 131* and FLuc act counter 1.
Screening Cc1ccc(CSc2nnc(SCC(=O)N/N=C/c3c[nH]c4ccccc34)s2)cc1 returned NF-kB expr up 1.1, Pf gametocyte -15, APP 5'UTR act -37, FLuc inhib CS 3, STAT1 activator 131* and FLuc act counter 1.
`N#Cc1ccc(NC(=O)COC(=O)CSc2nnc(-c3ccc(Cl)cc3)o2)cc1` gave NF-kB expr up 1.2, Pf gametocyte 10, APP 5'UTR act 7, FLuc inhib CS 12, STAT1 activator 102 and FLuc act counter 0.9.
Screening Oc1ccc(-c2cn3c(n2)SCC3)cc1 returned NF-kB expr up 1.7, APP 5'UTR act -3, FLuc inhib CS 6, STAT1 activator 102 and FLuc act counter 0.9.
CN1CCN(Cc2nc3ccccc3c(=O)n2Cc2nc(-c3ccc4ccccc4c3)cs2)CC1 was read as NF-kB expr up 16*, Pf gametocyte 20, APP 5'UTR act -2, FLuc inhib CS -4, STAT1 activator 59 and FLuc act counter 1.
CCOC(=O)Cn1cnc2c(sc3nc(C)cc(C)c32)c1=O was read as Pf gametocyte -10.
`Cc1ccc(O)c(C(=O)CC(=O)c2cccc(F)c2)c1` gave NF-kB expr up 1.5, Pf gametocyte -24, APP 5'UTR act 84, FLuc inhib CS -4, STAT1 activator 130* and FLuc act counter 1.
`O=C(/C=C/c1ccccc1)Nc1scc(-c2ccccc2)c1C(=O)O` gave NF-kB expr up 1.9, Pf gametocyte 7, APP 5'UTR act 48, FLuc inhib CS 74*, STAT1 activator 115 and FLuc act counter 0.3.
For COc1cc(CNc2ccc(N3CCCC3)cc2)ccc1OCc1ccccc1F the results were NF-kB expr up 1.7, APP 5'UTR act 41, FLuc inhib CS 57*, STAT1 activator 125 and FLuc act counter 0.4.
Screening Cc1ccc(OCC(O)CNC2CCCC2)cc1C (centres undefined) returned Pf gametocyte -17.
`COc1cccc(-c2noc(-c3ccc(Cl)nc3)n2)c1` gave NF-kB expr up 4.9*, Pf gametocyte -7, APP 5'UTR act 124, FLuc inhib CS 31, STAT1 activator 151* and FLuc act counter 0.7.
Screening Cc1nc(N2CCCCC2)c2c(-c3cccs3)csc2n1 returned NF-kB expr up 7.8*, Pf gametocyte 10, APP 5'UTR act -6, FLuc inhib CS -2, STAT1 activator 92 and FLuc act counter 1.
For Cc1cccc(NC(=O)c2cnc3scc(C)n3c2=O)c1 the results were NF-kB expr up 3.1, APP 5'UTR act 2, FLuc inhib CS 14, STAT1 activator 129* and FLuc act counter 0.9.
CCC(=O)N1CCN(c2ccc(NC(=O)c3ccc([N+](=O)[O-])o3)cc2)CC1 was read as NF-kB expr up 0.78, Pf gametocyte 2, APP 5'UTR act -48, FLuc inhib CS 0, STAT1 activator 129* and FLuc act counter 1.
`C=CCn1c(O)c(C=Nc2ccccc2)sc1=S` gave NF-kB expr up 1.6, Pf gametocyte -8, APP 5'UTR act 39, FLuc inhib CS -2, STAT1 activator 129* and FLuc act counter 1.
`Cc1ccccc1NC(=S)NCc1ccccc1` gave NF-kB expr up 1.2, APP 5'UTR act 19, FLuc inhib CS 1, STAT1 activator 85 and FLuc act counter 1.
Screening Cn1c(NC(=O)CCc2ccccc2)cc(=O)n(C)c1=O returned NF-kB expr up 2.2, APP 5'UTR act 50, FLuc inhib CS 16, STAT1 activator 138* and FLuc act counter 0.8.
`CC(=O)Nc1cccc(-c2csc(N)n2)c1` gave Pf gametocyte 19, APP 5'UTR act -20, FLuc inhib CS 0, STAT1 activator 101 and FLuc act counter 1.
`CC(=O)c1sc2nc(-c3cccs3)ccc2c1N` gave NF-kB expr up 2, APP 5'UTR act 74, FLuc inhib CS -2, STAT1 activator 120 and FLuc act counter 1.
`Cc1cccc(Cl)c1NNC(=O)Nc1c([N+](=O)[O-])c(C)nn1C` gave Pf gametocyte -11.
For COC(=O)CSc1nnc(SCc2ccc(Cl)cc2)s1 the results were NF-kB expr up 1.1, Pf gametocyte -2, APP 5'UTR act 5, FLuc inhib CS 3, STAT1 activator 100 and FLuc act counter 1.
CCN(C(=O)COC(=O)c1cc(-c2ccc3cc(OC)ccc3c2)nc2ccccc12)C1CCS(=O)(=O)C1 (centres undefined) was read as NF-kB expr up 2.2, APP 5'UTR act 41, FLuc inhib CS 76*, STAT1 activator 116 and FLuc act counter 0.2.
O=C(Nc1cc(Cl)ccc1C(=O)O)c1ccc(CN2C(=O)c3ccccc3C2=O)cc1 was read as Pf gametocyte -4.
Screening CS(=O)(=O)N1CC(C(=O)O)Oc2ccc(CC(=O)O)cc21 (centres undefined) returned NF-kB expr up 1.1, Pf gametocyte 0, APP 5'UTR act 18, FLuc inhib CS 0, STAT1 activator 98 and FLuc act counter 1.
`CCCCN1C(=O)C(=O)N(c2ccccc2)C1=S` gave NF-kB expr up 3.4*, Pf gametocyte 6, APP 5'UTR act 87, FLuc inhib CS 20, STAT1 activator 135* and FLuc act counter 0.8.
`CN(c1cccc(NC(=O)c2ccc(N(C)S(=O)(=O)c3ccccc3)cc2)c1)S(C)(=O)=O` gave NF-kB expr up 0.57, Pf gametocyte 25, APP 5'UTR act 16, FLuc inhib CS -6, STAT1 activator 86 and FLuc act counter 1.1.
